Values after ≈ are worked out from the molar mass of the structure shown. Active and inactive are the calls of the source. The rule behind the calls is not given here.
Tests used:
[1] = Inhibition of Mycobacterium smegmatis TMC 607 ATP synthase incubated for 10 mins prior to NADH addition measured after 1 hr by luminescence assay; parameters: species or system Mycolicibacterium smegmatis
[2] = test system: Mycobacterium tuberculosis; assay: Antimycobacterial activity against Mycobacterium tuberculosis H37Rv after 4 weeks by agar dilution assay; type: functional; conditions: for MIC: Mycobacterium tuberculosis, H37Rv, 672 h, read-out: MIC100
Method in brief: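 Agar dilution method. DMSO stocks (5 mg/mL) were serially diluted in DMSO, and 0.1 mL of each was mixed into 1.9 mL Middlebrook 7H10 agar with OADC and set as slants. Each tube received about 10^5 bacilli from a 3-week Lowenstein–Jensen culture suspended in saline with 0.05% Tween-80. Tubes were incubated at 37 °C for 4 weeks. MIC was the lowest concentration with no visible growth.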

[3] = Cytotoxicity against African green monkey Vero cells after 72 hrs yb resazurin assay; type: cell-based; conditions: chlorocebus sabaeus
Method in brief: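 Vero cells were seeded overnight in RPMI with 10% heat-inactivated FBS at 37 °C, 5% CO2. Cells were exposed in triplicate to concentrations from 100 to 1.56 µg/mL for 72 h. Resazurin (0.1%) was then added for 4–5 h, and fluorescence was read at ex 530/em 590 nm. CC50 was derived from the fluorescence plot.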

[4] = Selectivity index, ratio of CC50 for African green monkey Vero cells to MIC100 for Mycobacterium tuberculosis H37Rv; type: toxicity, cell-based; conditions: read-out: Selectivity Index
Method in brief: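 Selectivity index is CC50 from the Vero resazurin assay divided by the agar-dilution MIC against H37Rv.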

[5] = test system: Mycobacterium tuberculosis H37Rv; assay: Inhibition of Mycobacterium tuberculosis H37Rv ATP synthase assessed as reduction in total ATP content at 50 ug/ml after 18 hrs by bead-vortexing settling method
Method in brief: (§1)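 H37Rv was declumped by bead-vortexing and settling, adjusted to McFarland 1, then diluted 100-fold. Portions of 1 mL in tubes with 0.5 mm glass beads were exposed to compound for 18 h at 37 °C. Samples were heated 8–10 min, chilled on ice, and bead-beater lysed. Cleared lysate ATP was measured by luciferase assay.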

[6] = test system: Mycobacterium tuberculosis H37Rv; assay: Inhibition of Mycobacterium tuberculosis H37Rv ATP synthase assessed as reduction in total ATP content at 12.5 ug/ml after 18 hrs by bead-vortexing settling method; method in brief: as §1
[7] = Inhibition of Swiss mouse liver ATP synthase after 1 hr
Method in brief: (§2)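 Liver mitochondria came from an overnight-fasted adult Swiss mouse, isolated by differential centrifugation in sucrose/Tris-MOPS/EGTA buffer pH 7.4 and assayed the same day. Mitochondria (100 µg) were stirred at room temperature with 100 µM compound in Tris/HCl, sucrose, 5 mM MgCl2 and 100 µM diadenosine pentaphosphate, pH 7.4. The reaction was started with 1 mM ADP, 20 mM Pi and 50 mM succinate, stopped after 1 h with EDTA-TCA, and ATP was read by luciferase.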

[8] = Selectivity ratio of IC50 for Mycobacterium smegmatis TMC 607 ATP synthase to IC50 for Swiss mouse liver ATP synthase
[9] = test system: Mycobacterium tuberculosis; assay: Bactericidal activity against non-replicating Mycobacterium tuberculosis H37Rv Wayne model under hypoxic/oxygen depleted conditions assessed as log reduction after 4 days by serial dilution assay; type: functional
Method in brief: (§3)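 Wayne hypoxia model. A mid-log 7H9 culture was diluted to about 10^5 cfu/mL, and 10 mL was sealed in 20 mL headspace vials. Vials were stirred slowly at 37 °C for 20–22 days, until methylene blue indicator (1.5 µg/mL) decolorized. Drug was then injected through the septum, and vials were incubated 4 more days at 37 °C. Tests were run in duplicate, with CFU counted on 7H10 agar plates.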

[10] = test system: Mycobacterium tuberculosis; assay: Bactericidal activity against non-replicating Mycobacterium tuberculosis H37Rv Wayne model under hypoxic/oxygen depleted conditions assessed as log reduction at 100 ug/ml after 4 days by serial dilution assay; type: functional; method in brief: as §3
[11] = test system: Mycobacterium tuberculosis; assay: Bactericidal activity against non-replicating Mycobacterium tuberculosis H37Rv Wayne model under hypoxic/oxygen depleted conditions assessed as log reduction at 10 ug/ml after 4 days by serial dilution assay; type: functional; method in brief: as §3
[12] = test system: Escherichia coli; assay: Antibacterial activity against Escherichia coli ATCC 9637 at 50 ug/ml; type: functional, organism-based
[13] = test system: Staphylococcus aureus; assay: Antibacterial activity against Staphylococcus aureus ATCC 25923 at 50 ug/ml; type: functional, organism-based
[14] = test system: Klebsiella pneumoniae; assay: Antibacterial activity against Klebsiella pneumoniae ATCC 27736 at 50 ug/ml; type: functional, organism-based
[15] = test system: Pseudomonas aeruginosa; assay: Antibacterial activity against Pseudomonas aeruginosa ATCC BAA-427 at 50 ug/ml; type: functional, organism-based
[16] = test system: Candida albicans; assay: Antifungal activity against Candida albicans at 50 ug/ml; type: functional, organism-based
[17] = test system: Cryptococcus neoformans; assay: Antifungal activity against Cryptococcus neoformans at 50 ug/ml; type: functional, organism-based
[18] = test system: Sporothrix schenckii; assay: Antifungal activity against Sporothrix schenckii at 50 ug/ml; type: functional, organism-based
[19] = test system: Trichophyton mentagrophytes; assay: Antifungal activity against Trichophyton mentagrophytes at 50 ug/ml; type: functional, organism-based
[20] = test system: Aspergillus fumigatus; assay: Antifungal activity against Aspergillus fumigatus at 50 ug/ml; type: functional, organism-based
[21] = test system: Candida parapsilosis; assay: Antifungal activity against Candida parapsilosis ATCC 22019 at 50 ug/ml; type: functional, organism-based
[22] = Cytotoxicity against mouse bone marrow macrophages […]; type: cell-based; conditions: macrophage
[23] = test system: Mycolicibacterium smegmatis; assay: Inhibition of Mycobacterium smegmatis TMC 607 ATP synthase at 100 uM incubated for 10 mins prior to NADH addition measured after 1 hr by luminescence assay
Method in brief: (§4)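 Inverted membrane vesicles from M. smegmatis were diluted to 100 µg protein/mL in 50 mM MOPS pH 7.5 with 10 mM MgCl2. Vesicles were preincubated with compound for 10 min at room temperature with stirring, then given 2.5 mM NADH for 1 min. The reaction was started with 1 mM ADP plus 10 mM potassium phosphate and run for 1 h. It was quenched with EDTA/TCA, and ATP was read by luciferase luminescence.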

[24] = target: ATP synthase (Mycobacterium tuberculosis) (UniProt P9WPU9+P9WPU5+P9WPU7+P9WPV5+P9WPS1+P9WPV1+P9WPV7+P9WPV3); assay: Inhibition of Mycobacterium tuberculosis H37Rv ATP synthase assessed as reduction in total ATP content at 100 uM after 18 hrs by bead-vortexing settling method; type: protein-complex assay; method in brief: as §1
[25] = species on record: Mus musculus; assay: Inhibition of Swiss mouse liver ATP synthase at 100 uM after 1 hr; method in brief: as §2
[26] = test system: Mycobacterium tuberculosis; assay: Bactericidal activity against non-replicating Mycobacterium tuberculosis H37Rv Wayne model under hypoxic/oxygen depleted conditions assessed as log reduction at 50 ug/ml after 4 days by serial dilution assay; type: functional; method in brief: as §3
[27] = test system: Mycolicibacterium smegmatis; assay: Inhibition of Mycobacterium smegmatis TMC 607 ATP synthase at 0.3 uM incubated for 10 mins prior to NADH addition measured after 1 hr by luminescence assay; method in brief: as §4
[28] = test system: Mycobacterium tuberculosis H37Rv; assay: Inhibition of Mycobacterium tuberculosis H37Rv ATP synthase assessed as reduction in total ATP content at 0.5 ug/ml after 18 hrs by bead-vortexing settling method; method in brief: as §1
[29] = test system: Mycobacterium tuberculosis; assay: Bactericidal activity against non-replicating Mycobacterium tuberculosis H37Rv Wayne model under hypoxic/oxygen depleted conditions assessed as log reduction at 5 ug/ml after 4 days by serial dilution assay; type: functional; method in brief: as §3
[30] = test system: Mycobacterium tuberculosis; assay: Antimycobacterial activity against Mycobacterium tuberculosis H37Rv infected in mouse chronic TB model assessed as survival rate at 490 umol/kg administered via esophageal cannula 6 times a week for 4 weeks relative to untreated control; type: functional; conditions: 672 h
Method in brief: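 Male Balb/C mice (8–10 weeks, 18–20 g), ten per group, were infected intravenously with 5 × 10^6 CFU H37Rv in 0.2 mL. Dosing by gavage began on day 1, six times weekly for 4 weeks, with the last dose on day 28. Survival was followed to day 30. Survivors were sacrificed on day 30, and lung and spleen homogenates were plated on 7H10/OADC at 37 °C for 4–6 weeks. Results were compared with an untreated infected group.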

CCN(CC)Cc1cc(N(c2cc(C)nc3cc(Cl)ccc23)S(=O)(=O)c2cccs2)ccc1O
IC50 ([1]; read-out: IC50): 1.57 µM

CCN(CC)Cc1cc(N(c2cc(C)nc3cc(Cl)ccc23)S(=O)(=O)c2ccc(Cl)cc2Cl)ccc1O
IC50 ([1]; read-out: IC50): 0.63 µM
MIC100 [2]: 3.12 µg/mL (≈ 5.39 µM)
CC50 at 72 h [3]: > 300 µg/mL
selectivity ratio [4]: > 48
inhibition [5]: 26%
inhibition [6]: 54%
IC50 [7]: > 100 µM
Ratio IC50 [8]: > 155
MIC100 [9]: 3.12 µg/mL (≈ 5.39 µM)
log10CFU/ml [10]: 1.64
log10CFU/ml [11]: 0.79
Activity [12]: inactive
Activity [13]: inactive
Activity [14]: inactive
Activity [15]: inactive
Activity [16]: inactive
Activity [17]: inactive
Activity [18]: inactive
Activity [19]: inactive
Activity [20]: inactive
Activity [21]: inactive
Activity [22]: Non-toxic

CCN(CC)Cc1cc(N(c2cc(C)nc3cc(Cl)ccc23)S(=O)(=O)c2c(C)cc(C)cc2C)ccc1O
IC50 ([1]; read-out: IC50): 1.04 µM

CCN(CC)Cc1cc(N(c2cc(C)nc3cc(Cl)ccc23)S(=O)(=O)c2cc(C)cc(C)c2)ccc1O
IC50 ([1]; read-out: IC50): 1.83 µM

CCN(CC)Cc1cc(N(c2cc(C)nc3cc(Cl)ccc23)S(=O)(=O)[C@@]23CCC(CC2=O)C3(C)C)ccc1O
IC50 ([1]; read-out: IC50): 3.41 µM

C(=NC1CCCCC1)=NC1CCCCC1 [DICYCLOHEXYLCARBODIIMIDE]
inhibition [23]: 99.5%
inhibition [24]: 30%
inhibition [25]: 83%
MIC100 [9]: inactive
log10CFU/ml [10]: 4.68

CCN(CC)Cc1cc(N(c2cc(C)nc3cc(Cl)ccc23)S(=O)(=O)c2ccc(C#N)cc2)ccc1O
IC50 ([1]; read-out: IC50): 0.74 µM
MIC [2]: > 12.5 µg/mL

CCN(CC)Cc1cc(Nc2cc(C)nc3cc(Cl)ccc23)ccc1O
IC50 ([1]; read-out: IC50): 5.45 µM
MIC [2]: > 50 µg/mL

CCN(CC)Cc1cc(N(c2cc(C)nc3cc(Cl)ccc23)S(=O)(=O)c2ccc([N+](=O)[O-])cc2)ccc1O
IC50 ([1]; read-out: IC50): 0.39 µM
MIC100 [2]: 6.25 µg/mL (≈ 11.3 µM)
CC50 at 72 h [3]: 55 µg/mL (≈ 99.1 µM)
selectivity ratio [4]: 18

CCN(CC)Cc1cc(N(c2cc(C)nc3cc(Cl)ccc23)S(=O)(=O)c2ccc(Cl)cc2)ccc1O
IC50 ([1]; read-out: IC50): 0.53 µM
MIC100 [2]: 6.25 µg/mL (≈ 11.5 µM)
CC50 at 72 h [3]: > 300 µg/mL
selectivity ratio [4]: > 48
Activity [22]: Non-toxic

CCN(CC)Cc1cc(N(c2cc(C)nc3cc(Cl)ccc23)S(=O)(=O)c2cc(Cl)ccc2Cl)ccc1O
IC50 ([1]; read-out: IC50): 1.34 µM

CCN(CC)Cc1cc(N(c2cc(C)nc3cc(Cl)ccc23)S(=O)(=O)c2cccc(C(F)(F)F)c2)ccc1O
IC50 ([1]; read-out: IC50): 1.36 µM

CCN(CC)Cc1cc(N(c2cc(C)nc3cc(Cl)ccc23)S(=O)(=O)c2ccc(Cl)s2)ccc1O
IC50 ([1]; read-out: IC50): 0.36 µM
MIC100 [2]: 6.25 µg/mL (≈ 11.4 µM)

Cc1ncc([N+](=O)[O-])n1CCO [METRONIDAZOLE]
IC50 [1]: Not Active
MIC100 [9]: inactive
log10CFU/ml [26]: 1.16

NNC(=O)c1ccncc1 [ISONIAZID]
IC50 [1]: Not Active
inhibition [27]: 0%
MIC [2]: 0.1 µg/mL (≈ 0.729 µM)
inhibition [28]: 78.5%
MIC ([9]; Mycobacterium tuberculosis, H37Rv, 96 h, read-out: MIC100): ≤ 0.12 µg/mL
log10CFU/ml [29]: 0.21

CCN(CC)Cc1cc(N(c2cc(C)nc3cc(Cl)ccc23)S(=O)(=O)c2ccc3ccccc3c2)ccc1O
IC50 ([1]; read-out: IC50): 0.92 µM
MIC [2]: > 25 µg/mL

CC[C@@H](CO)NCCN[C@@H](CC)CO [ETHAMBUTOL]
survival at 490 µmol/kg [30]: 90%

CO[C@H]1/C=C/O[C@@]2(C)Oc3c(C)c(O)c4c(O)c(c(/C=N/N5CCN(C)CC5)c(O)c4c3C2=O)NC(=O)/C(C)=C\C=C\[C@H](C)[C@H](O)[C@@H](C)[C@@H](O)[C@@H](C)[C@H](OC(C)=O)[C@@H]1C
inhibition [28]: 69.6%

CCN(CC)Cc1cc(N(c2cc(C)nc3cc(Cl)ccc23)S(=O)(=O)c2cccc3cccnc23)ccc1O
IC50 ([1]; read-out: IC50): 1.85 µM

CCN(CC)Cc1cc(N(c2cc(C)nc3cc(Cl)ccc23)S(=O)(=O)c2ccc(Cl)c(Cl)c2)ccc1O
IC50 ([1]; read-out: IC50): 1.26 µM

CCN(CC)Cc1cc(N(c2cc(C)nc3cc(Cl)ccc23)S(=O)(=O)c2cccc3ccccc23)ccc1O
IC50 ([1]; read-out: IC50): 1 µM
MIC [2]: 12.5 µg/mL (≈ 22.3 µM)

CCN(CC)Cc1cc(N(c2cc(C)nc3cc(Cl)ccc23)S(=O)(=O)c2c(C(C)C)cc(C(C)C)cc2C(C)C)ccc1O
IC50 ([1]; read-out: IC50): 3.29 µM

— ChEMBL document CHEMBL3399929 (Bioorg Med Chem, 2015)
